In ChEMBL document CHEMBL1128568, “Design and structure-activity relationships of C-terminal cyclic neurotensin fragment analogues” (J Med Chem, 1995):
Non-standard residues stand in square brackets, D forms with d. Residues, ends and D or L forms follow the SMILES beside them. NMeR = CN[C@@H](CCCNC(=N)N)C(=O)O; Tle = CC(C)(C)[C@H](N)C(=O)O

Experiment: Binding affinity against neurotensin receptor.
In short: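 Neonatal (10-day postnatal) mouse brain membranes, cerebellum removed, washed by repeated 100000g spins in 5 mM Tris pH 7.5, resuspended 1 g wet weight/mL in 50 mM Tris pH 7.4 with BSA, bacitracin, EDTA, phenanthroline, PMSF. Competition against [3H]NT (0.20 nM final) or [125I-Tyr3]NT (0.21 nM final), 30 min at 25 °C. Separation by filtration on PEI-soaked GF/B filters. Nonspecific binding with 1 μM NT.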

First: CC(C)CC(NC(=O)CC[C@@H]1NC(=O)[C@H](Cc2c[nH]c3ccccc23)NC(=O)[C@@H]2CCCN2C(=O)[C@H](CCCCN)NC(=O)[C@H](CCCN=C(N)N)N(C)C(=O)CN(C(=O)[C@@H]2CCCN2C(=O)[C@H](CCCCN)NC(=O)[C@H](CC(N)=O)NC(=O)[C@H](CCC(=O)O)NC(=O)[C@H](Cc2ccc(O)cc2)NC(=O)[C@H](CC(C)C)NC(=O)[C@@H](N)CCC(=O)O)C1=O)C(=O)O (some centres undefined)
Second: CC(C)CC(NC(=O)CC[C@H]1NC(=O)[C@H](Cc2c[nH]c3ccccc23)NC(=O)[C@@H]2CCCN2C(=O)[C@H](CCCCN)NC(=O)[C@@H](CCCN=C(N)N)N(C(=O)[C@@H]2CCCN2C(=O)[C@H](CCCCN)NC(=O)[C@H](CC(N)=O)NC(=O)C(CCC(=O)O)NC(=O)[C@H](Cc2ccc(O)cc2)NC(=O)[C@H](CC(C)C)NC(=O)C(N)CCC(=O)O)C1=O)C(=O)O (stereo in doubt)
The Ki of the first is lower: 28 nM for the first, greater than 10000 nM for the second. The first binds more tightly here.

Going from `CC(C)C[C@H](NC(=O)[C@@H](N)CCC(=O)O)C(=O)N[C@@H](Cc1ccc(O)cc1)C(=O)N[C@@H](CCC(=O)O)C(=O)N[C@@H](CC(N)=O)C(=O)N[C@@H](CCCCN)C(=O)N1CCC[C@H]1C(=O)N(C)[C@@H](CCCN=C(N)N)C(=O)N1C(=O)[C@H](CC(C)C)NC(=O)[C@@H](CCC(=O)O)NC(=O)[C@H](Cc2c[nH]c3ccccc23)NC(=O)[C@@H]2CCCN2C(=O)[C@H]1CCCCN` to `CC(C)C[C@H](NC(=O)[C@@H](N)CCC(=O)O)C(=O)N[C@@H](Cc1ccc(O)cc1)C(=O)N[C@@H](CCC(=O)O)C(=O)N[C@@H](CC(N)=O)C(=O)N[C@@H](CCCCN)C(=O)N1CCC[C@H]1C(=O)N(C)[C@@H](CCCN=C(N)N)C(=O)N1C(=O)[C@H](CC(C)C)NC(=O)[C@H](CCC(=O)O)NC(=O)[C@H](Cc2c[nH]c3ccccc23)NC(=O)[C@@H]2CCCN2C(=O)[C@@H]1CCCCN`, the Ki falls from 2500 nM to 770 nM (3.2-fold).

Going from `CC(=O)N(C(=O)[C@@H]1CCCN1C(=O)[C@H](CCCCN)NC(=O)[C@H](CC(N)=O)NC(=O)[C@H](CCC(=O)O)NC(=O)[C@H](Cc1ccc(O)cc1)NC(=O)[C@H](CC(C)C)NC(=O)[C@@H](N)CCC(=O)O)[C@@H](CCCN=C(N)N)C(=O)N[C@@H](CCCCN)C(=O)N1CCC[C@H]1C(=O)N[C@@H](Cc1c[nH]c2ccccc12)C(=O)N[C@@H](CCC(N)=O)C(=O)N[C@@H](CC(C)C)C(=O)O` to `CC(C)C[C@H](NC(=O)[C@H](CCC(=O)O)NC(=O)[C@H](Cc1c[nH]c2ccccc12)NC(=O)[C@@H]1CCCN1C(=O)[C@H](CCCCN)NC(=O)[C@H](CCCN=C(N)N)N(C)C(=O)[C@@H]1CCCN1C(=O)[C@H](CCCCN)NC(=O)[C@H](CC(N)=O)NC(=O)[C@H](CCC(=O)O)NC(=O)[C@H](Cc1ccc(O)cc1)NC(=O)[C@H](CC(C)C)NC(=O)[C@@H](N)CCC(=O)O)C(=O)O` (H-ELYENKP[NMeR]KPWEL-OH), the Ki rises from 260 nM to greater than 10000 nM.

First: CC(C)C[C@H](NC(=O)C[C@@H]1NC(=O)[C@H](Cc2c[nH]c3ccccc23)NC(=O)[C@@H]2CCCN2C(=O)[C@H](CCCCN)NC(=O)[C@@H](CCCN=C(N)N)N(C(=O)[C@@H]2CCCN2C(=O)[C@H](CCCCN)NC(=O)[C@H](CC(N)=O)NC(=O)[C@H](CCC(=O)O)NC(=O)[C@H](Cc2ccc(O)cc2)NC(=O)[C@H](CC(C)C)NC(=O)[C@@H](N)CCC(=O)O)C1=O)C(=O)O
Second: CC(C)C[C@H](NC(=O)CC[C@@H]1NC(=O)[C@H](Cc2c[nH]c3ccccc23)NC(=O)[C@@H]2CCCN2C(=O)[C@H](CCCCN)NC(=O)[C@@H](CCCN=C(N)N)N(C(=O)[C@@H]2CCCN2C(=O)[C@H](CCCCN)NC(=O)[C@H](CC(N)=O)NC(=O)[C@H](CCC(=O)O)NC(=O)[C@H](Cc2ccc(O)cc2)NC(=O)[C@H](CC(C)C)NC(=O)[C@@H](N)CCC(=O)O)C1=O)C(=O)O
The Ki of the first is 57-fold higher: 910 nM for the first, 16 nM for the second.

First: CC(C)C[C@H](NC(=O)CC[C@@H]1NC(=O)[C@H](Cc2c[nH]c3ccccc23)NC(=O)[C@@H]2CCCN2C(=O)[C@H](C)NC(=O)[C@@H](CCCN=C(N)N)N(C(=O)[C@@H]2CCCN2C(=O)[C@H](CCCCN)NC(=O)[C@H](CC(N)=O)NC(=O)[C@H](CCC(=O)O)NC(=O)[C@H](Cc2ccc(O)cc2)NC(=O)[C@H](CC(C)C)NC(=O)[C@@H](N)CCC(=O)O)C1=O)C(=O)O
Second: CC(C)C[C@H](NC(=O)CCC[C@@H]1NC(=O)[C@H](Cc2c[nH]c3ccccc23)NC(=O)[C@@H]2CCCN2C(=O)[C@H](CCCCN)NC(=O)[C@H](CCCN=C(N)N)N(C(=O)[C@@H]2CCCN2C(=O)[C@H](CCCCN)NC(=O)[C@H](CC(N)=O)NC(=O)[C@H](CCC(=O)O)NC(=O)[C@H](Cc2ccc(O)cc2)NC(=O)[C@H](CC(C)C)NC(=O)[C@@H](N)CCC(=O)O)C1=O)C(=O)O
The Ki of the first is higher: greater than 10000 nM for the first, 830 nM for the second.

`CC(C)C[C@H](NC(=O)[C@@H](N)CCC(=O)O)C(=O)N[C@@H](Cc1ccc(O)cc1)C(=O)N[C@@H](CCC(=O)O)C(=O)N[C@@H](CC(N)=O)C(=O)N[C@@H](CCCCN)C(=O)N1CCC[C@H]1C(=O)N1C(=O)[C@H](CC(C)C)NC(=O)[C@H](C(C)(C)C)NC(=O)[C@H](Cc2ccc(O)cc2)NC(=O)[C@@H]2CCCN2C(=O)[C@H](CCCCN)NC(=O)[C@H]1CCCN=C(N)N` and `CC(C)C[C@H](NC(=O)[C@@H](N)CCC(=O)O)C(=O)N[C@@H](Cc1ccc(O)cc1)C(=O)N[C@@H](CCC(=O)O)C(=O)N[C@@H](CC(N)=O)C(=O)N[C@@H](CCCCN)C(=O)N1CCC[C@H]1C(=O)N1C(=O)[C@H](CC(C)C)NC(=O)[C@H](C(C)(C)C)NC(=O)[C@H](Cc2c[nH]c3ccccc23)NC(=O)[C@@H]2CCCN2C(=O)[C@H](CCCCN)NC(=O)[C@@H]1CCCN=C(N)N` are within 1.5-fold of each other in Ki: 440 nM for the first, 410 nM for the second.

Going from `CC(C)C[C@H](NC(=O)[C@@H](NC(=O)[C@H](Cc1c[nH]c2ccccc12)NC(=O)[C@@H]1CCCN1C(=O)[C@H](CCCCN)NC(=O)[C@H](CCCN=C(N)N)N(C)C(=O)[C@@H]1CCCN1C(=O)[C@H](CCCCN)NC(=O)[C@H](CC(N)=O)NC(=O)[C@H](CCC(=O)O)NC(=O)[C@H](Cc1ccc(O)cc1)NC(=O)[C@H](CC(C)C)NC(=O)[C@@H](N)CCC(=O)O)C(C)(C)C)C(=O)O` (H-ELYENKP[NMeR]KPW[Tle]L-OH) to `CC(C)C[C@H](NC(=O)[C@H]1NC(=O)[C@H](Cc2c[nH]c3ccccc23)NC(=O)[C@H]2CCCN2C(=O)[C@H](NC(=O)[C@H](CCCN=C(N)N)N(C)C(=O)[C@@H]2CCCN2C(=O)[C@H](CCCCN)NC(=O)[C@H](CC(N)=O)NC(=O)[C@H](CCC(=O)O)NC(=O)[C@H](Cc2ccc(O)cc2)NC(=O)[C@H](CC(C)C)NC(=O)[C@@H](N)CCC(=O)O)CSSC1(C)C)C(=O)O`, the Ki rises from 0.67 nM to 83 nM (120-fold).

First: CC(C)C[C@H](NC(=O)[C@@H](N)CCC(=O)O)C(=O)N[C@@H](Cc1ccc(O)cc1)C(=O)N[C@@H](CCC(=O)O)C(=O)N[C@@H](CC(N)=O)C(=O)N[C@@H](CCCCN)C(=O)N1CCC[C@H]1C(=O)N1C(=O)[C@H](CCC(=O)O)NC(=O)[C@H](Cc2c[nH]c3ccccc23)NC(=O)[C@@H]2CCCN2C(=O)[C@H](CCCCN)NC(=O)[C@H]1CCCN=C(N)N
Second: CC(C)C[C@H](NC(=O)[C@@H](N)CCC(=O)O)C(=O)N[C@@H](Cc1ccc(O)cc1)C(=O)N[C@@H](CCC(=O)O)C(=O)N[C@@H](CC(N)=O)C(=O)N[C@@H](CCCCN)C(=O)N1CCC[C@H]1C(=O)N1C(=O)[C@H](CCC(=O)NCC(=O)O)NC(=O)[C@H](Cc2c[nH]c3ccccc23)NC(=O)[C@@H]2CCCN2C(=O)[C@H](CCCCN)NC(=O)[C@H]1CCCN=C(N)N
The Ki of the first is higher: greater than 10000 nM for the first, 250 nM for the second.

First: CC(C)C[C@H](NC(=O)[C@H]1NC(=O)[C@H](Cc2c[nH]c3ccccc23)NC(=O)[C@H]2CCCN2C(=O)[C@H](NC(=O)[C@H](CCCN=C(N)N)N(C)C(=O)[C@@H]2CCCN2C(=O)[C@H](CCCCN)NC(=O)[C@H](CC(N)=O)NC(=O)[C@H](CCC(=O)O)NC(=O)[C@H](Cc2ccc(O)cc2)NC(=O)[C@H](CC(C)C)NC(=O)[C@@H](N)CCC(=O)O)C(C)(C)SSC1(C)C)C(=O)O
Second: CC(C)C[C@H](NC(=O)[C@@H]1CSSC[C@@H](NC(=O)[C@H](CCCN=C(N)N)N(C)C(=O)[C@@H]2CCCN2C(=O)[C@H](CCCCN)NC(=O)[C@H](CC(N)=O)NC(=O)[C@H](CCC(=O)O)NC(=O)[C@H](Cc2ccc(O)cc2)NC(=O)[C@H](CC(C)C)NC(=O)[C@@H](N)CCC(=O)O)C(=O)N2CCC[C@@H]2C(=O)N[C@@H](Cc2c[nH]c3ccccc23)C(=O)N1)C(=O)O
The Ki of the first is 5.4-fold higher: 4400 nM for the first, 810 nM for the second.

Work on `CC(C)C[C@H](NC(=O)[C@@H](N)CCC(=O)O)C(=O)N[C@@H](Cc1ccc(O)cc1)C(=O)N[C@@H](CCC(=O)O)C(=O)N[C@@H](CC(N)=O)C(=O)N[C@@H](CCCCN)C(=O)N1CCC[C@H]1C(=O)N(C)[C@@H](CCCN=C(N)N)C(=O)N1C(=O)[C@H](CC(C)C)NC(=O)[C@@H](CCC(=O)O)NC(=O)[C@H](Cc2c[nH]c3ccccc23)NC(=O)[C@@H]2CCCN2C(=O)[C@@H]1CCCCN` yielded a Ki of 1600 nM.
